The text below walks through data of ChEMBL document CHEMBL1153722, “Design, synthesis, and characterization of peptide-based rab geranylgeranyl transferase inhibitors” (J Med Chem, 2009).

Structures are written as SMILES. Peptide text beside a SMILES is read from it. * marks the point of attachment. Hydrocinnamoyl = O=C(CCc1ccccc1)*; Undecanoyl = CCCCCCCCCCC(=O)*; NHBn = c1ccc(CN*)cc1

Biological target in one experiment: not listed separately
In words: Inhibition of rat recombinant Rab geranylgeranyltransferase iin presence of canine Rab7 and rat REP1 by NBD-FPP based continuous fluorimetric assay. Put shortly:
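Continuous fluorometric assay in 96/384-well format: 3 μM Rab7, 3 μM REP1, 9 μM NBD-FPP and 400 nM RabGGTase, with or without inhibitor. IC50 was calculated from three independent measurements.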
Regarding `O=C(CNC(=O)c1csc(-c2cccs2)n1)N[C@@H](Cc1ccccc1)C(=O)N[C@@H](Cc1cn(C(c2ccccc2)(c2ccccc2)c2ccccc2)cn1)C(=O)O`, the IC50 (usually the point on the concentration scale where inhibition reaches its midpoint) came to 36 µM.

With `CCCCCCCCCCCOc1ccc(C(=O)N[C@@H](Cc2ccc(O)cc2)C(=O)N[C@@H](Cc2ccc(O)cc2)C(=O)N[C@@H](Cc2ccc(O)cc2)C(=O)NCCCCN)cc1`, the IC50 was found to be 11.6 µM. Turning to `O=C(CNC(=O)c1csc(-c2cccs2)n1)N[C@@H](Cc1ccccc1)C(=O)N[C@@H](Cc1c[nH]cn1)C(=O)O`, the 50% inhibitory concentration (IC50) is 41 µM.

Consider `O=C(CNC(=O)c1coc(-c2ccccc2)n1)N[C@@H](Cc1ccccc1)C(=O)N[C@@H](Cc1c[nH]cn1)C(=O)O`, for which the IC50 amounted to 45 µM. On the same count and under the same terms, then `CCCCCCCCCCC(=O)N[C@@H](Cc1ccc(O)cc1)C(=O)N[C@@H](Cc1c[nH]cn1)C(=O)N[C@@H](Cc1ccc(O)cc1)C(=O)OC` (Undecanoyl-Tyr-His-Tyr-OMe), with 3.9 µM.

With `CCC/C=C\c1ccccc1/C=C/C(=O)N[C@H](Cc1c[nH]cn1)C(=O)N(C)[C@H](CN[C@H](Cc1ccccc1)C(=O)O)Cc1ccc(O)cc1`, the IC50 is 15.2 µM.

Regarding `Cc1nc(C(=O)NCC(=O)N[C@@H](Cc2ccccc2)C(=O)N[C@@H](Cc2cn(C(c3ccccc3)(c3ccccc3)c3ccccc3)cn2)C(=O)O)c(C)o1`, the IC50 stood at 46 µM. Take `CN(C(=O)[C@H](Cc1c[nH]cn1)NC(=O)OCc1ccccc1OCc1ccccc1)[C@H](CN[C@@H](Cc1ccccc1)C(=O)O)Cc1ccc(O)cc1`: the IC50 amounted to 19.3 µM. Same read-out and setting: then `O=C(CNC(=O)[C@H](Cc1c[nH]cn1)NC(=O)c1coc(-c2ccccc2)n1)N[C@@H](Cc1c[nH]cn1)C(=O)O`, with more than 50 µM.

Take `CCCCCCCCCCC(=O)N[C@@H](Cc1ccc(O)cc1)C(=O)N[C@@H](Cc1c[nH]cn1)C(=O)N[C@@H](Cc1ccc(O)cc1)C(=O)NCCCCN`: the IC50 amounted to 7.1 µM. On the same count and under the same terms, to `CN(C(=O)[C@H](Cc1c[nH]cn1)NC(=O)OCc1ccccc1)[C@@H](Cc1ccccc1)C(=O)N[C@H](Cc1ccc(O)cc1)C(=O)NO` belongs 13.6 µM; to `CCCCCCCCCCCOc1ccc(C(=O)N[C@@H](Cc2c[nH]cn2)C(=O)N[C@@H](Cc2c[nH]cn2)C(=O)N[C@@H](Cc2c[nH]cn2)C(=O)N(C)CCc2ccccn2)cc1`, 12.1 µM.

For `CCCCC(=O)N[C@@H](Cc1c[nH]cn1)C(=O)N[C@@H](Cc1ccccc1)C(=O)N[C@@H](Cc1ccc(O)cc1)CN(C)CCc1ccccn1`, the 50% inhibitory concentration (IC50) was more than 100 µM. The same measure, in the same setting: then `CCCCCc1ccc(CCC(=O)N[C@H](Cc2c[nH]cn2)C(=O)N(C)[C@H](CN[C@@H](Cc2ccccc2)C(=O)O)Cc2ccccc2)cc1`, with 19 µM; and `O=C(CNC(=O)c1csc(-c2cccnc2)n1)N[C@@H](Cc1ccccc1)C(=O)N[C@@H](Cc1cn(C(c2ccccc2)(c2ccccc2)c2ccccc2)cn1)C(=O)O`, with 37 µM; and `CCCCCCCCCCCCCCC(=O)N[C@@H](Cc1c[nH]cn1)C(=O)N[C@@H](Cc1ccccc1)C(=O)N[C@@H](Cc1ccc(O)cc1)CN(C)CCc1ccccn1`, with 26 µM. Take `CN(C(=O)[C@@H](Cc1c[nH]cn1)NC(=O)OCc1ccccc1OCc1ccccc1)[C@H](CN[C@@H](Cc1ccccc1)C(=O)O)Cc1ccc(O)cc1`: the half-maximal inhibitory concentration (IC50) stood at 15.6 µM. On the same count and under the same terms, then `CN(C(=O)[C@@H](Cc1c[nH]cn1)NC(=O)/C=C/c1ccc(-c2ccccc2)cc1)[C@H](CN[C@@H](Cc1ccc(O)cc1)C(=O)O)Cc1ccc(O)cc1`, with 22.7 µM.

For the next experiment, the species on record is Rattus norvegicus. Briefly: Inhibition of rat recombinant Rab geranylgeranyltransferase at 100 uM in presence of canine Rab7 and rat REP1 NBD-FPP based continuous fluorimetric assay. Put shortly:
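Continuous fluorometric assay in 96/384-well format: 3 μM Rab7, 3 μM REP1, 9 μM NBD-FPP and 400 nM RabGGTase, with or without inhibitor. […] IC50 was calculated from three independent measurements.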
As for `C=CCOC(=O)[C@H](Cc1c[nH]cn1)NC(=O)[C@H](Cc1ccccc1)NC(=O)CNC(=O)C1COC(c2ccccc2)=N1` (some centres not stated), the inhibition (in general, the change of the read-out against control, counted positive when it falls) is 106%. For the compound `O=C(CCc1ccccc1)N[C@@H](CO)C(=O)NCC(=O)N[C@@H](CO)C(=O)NCc1ccccc1` (Hydrocinnamoyl-Ser-Gly-Ser-NHBn), the inhibition came out at 90%.

With `C=CCOC(=O)[C@H](Cc1ccccc1)N(C)C(=O)[C@H](Cc1ccc(OC)cc1)N(C)C(=O)[C@@H](Cc1ccc(O)cc1)NC(=O)CCc1ccccc1`, the inhibition is 74%.

Consider `CC[C@H](C)[C@H](NC(=O)c1ccc(-c2ccccc2)cc1)C(=O)N[C@@H](C(=O)N[C@@H](CCC(N)=O)C(=O)NNC(=O)OC)C(C)C`, for which the inhibition came to 99%.
